Compounds with a hit are over-represented: about 3.2% of the library has one in this group of screens.
mABHD4 FP – ABHD4 (mouse) inhibition, primary FP screen. Q8VD66. purified mABHD4, FP-Rh probe fluorescence polarization. inhibition, % at 8.92 µM. 0.54% of 370,000 active. AID 720543;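 active = inhibition exceeding the mean over every tested compound plus 3 SD, cut at about 30% in these data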
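Material: mouse ABHD4 enzyme, wild type; Benchmarks: S159A mutant high control, sample median low control; Buffer or medium: HEPES pH 7.0, NaCl, Pluronic buffer; Signal: fluorescence polarization; Read-out: percent inhibition of probe binding, normalized to plate controls; Timing: pre-incubation 45 min, probe exposure 60 min, at 25 °C; Dosing: 8.92 µM, single dose.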
rCAG binder – r(CAG) repeat RNA binding | TO-PRO-1 dye displacement fluorescence | inhibition, % at 3 µM | 1.3% of 370,000 active;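 active = inhibition above the plate cutoff, the mean of all test compounds on that plate plus 3 SD, cut at about 35% in these data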;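 also: higher means more dye released from RNA so lower well fluorescence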
LEDGF integ inh – blocks HIV-1 LEDGF/p75-dependent DNA integration; TR-FRET IN-LEDGF/p75 DNA integration, Eu/Cy5; inhibition, % at 3.7 µM; 0.64% of 370,000 active; AID 743269;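 active = inhibition above the screen-wide mean plus 3 SD, cut at about 13% in these data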;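 also: signal is the Cy5 over europium emission ratio at 671 and 618 nm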
HTRA1 inhibitor – inhibitors of human serine peptidase HTRA1; Q92743; recombinant HTRA1, FP-rhodamine activity-based probe, fluorescence polarization; inhibition, % at 5.96 µM; 0.5% of 340,000 active; in the data active = inhibition above about 36%
PRMT1 inh – inhibitors of human PRMT1. inhibition, % at 2.79 µM. AID 652257. 1.3% of 370,000 active. recombinant PRMT1, activity-based probe fluorescence polarization;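 active = inhibition above about 21% made by adding two undisclosed values, limit read from the data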
Target sequence (Q99873 whole entry, looked up): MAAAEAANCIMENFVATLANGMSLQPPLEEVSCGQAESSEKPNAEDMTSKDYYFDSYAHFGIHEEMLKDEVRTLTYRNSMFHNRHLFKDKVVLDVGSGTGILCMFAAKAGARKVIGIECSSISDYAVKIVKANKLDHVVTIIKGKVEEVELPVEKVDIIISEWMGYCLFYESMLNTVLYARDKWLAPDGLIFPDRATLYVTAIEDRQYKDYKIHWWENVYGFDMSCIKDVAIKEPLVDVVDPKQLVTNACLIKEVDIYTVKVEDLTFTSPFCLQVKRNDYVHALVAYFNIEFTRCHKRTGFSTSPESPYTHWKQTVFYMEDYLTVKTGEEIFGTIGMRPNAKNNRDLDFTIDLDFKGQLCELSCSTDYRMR
DAGLB inh – blocks human DAGLB lipase activity | HEK293T DAGLB membrane lysate, EnzChek fluorogenic substrate | 0.059% of 340,000 active | inhibition, % at 5.17 µM | AID 504411 | Q8NCG7; in the data active = inhibition above about 34%
PRMT1 confirm – PRMT1 (human) inhibition, FP confirmation; shares compounds with PRMT1 inh; recombinant His-PRMT1, activity-based probe fluorescence polarization; inhibition, % at 2.79 µM; 42% of 3,300 active; AID 687036;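 active = mean inhibition across replicates above the hit cutoff derived for the earlier primary screen, cut at about 22% in these data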
A number is an active result; i = inactive; nt = no result given; ! = not confirmed by another sample.

SMILES	mABHD4 FP	rCAG binder	LEDGF integ inh	HTRA1 inhibitor	PRMT1 inh	DAGLB inh	PRMT1 confirm
Cc1cc(C)cc(N2C(=O)NC(=O)/C(=C\c3cccn3-c3ccc(Cl)cc3)C2=O)c1	i	i	i	i	i	i	nt
Oc1ccc(C2=CCNCC2)cc1O	i	i	i	i	25.1	i	28.5
CC[C@H]1CN(C)CCc2c([nH]c3ccccc23)C(=O)C[C@@H]1/C(=C\OC)C(=O)OC	i	i	i	i	i	i	nt
O=C1NS(=O)c2cc([N+](=O)[O-])cc([N+](=O)[O-])c21 (stereo unspecified)	i	i	i	i	37.8	i	26.6
CC[n+]1c(/C=C/N(C)c2ccccc2)sc2ccc(Cl)cc21	i	i	i	i	29	i	i
Cc1nn(C2CCOC(C)(C)C2)c2c1C(c1ccc(OC(C)C)cc1)SCC(=O)N2 (stereo unspecified)	i	i	i	i	28	i	41
Cn1c(O)c(C(c2ccncc2)c2c(O)n(C)c(=S)n(C)c2=O)c(=O)n(C)c1=S	i	i	i	i	37.9	i	i
O=C1CC(=O)N(Cc2ccccc2)C(=O)N1	i	i	i	i	i	i	nt
CCOC(=O)c1c(/N=C/c2c(O)n(-c3cccc(C)c3)c(=O)[nH]c2=O)sc2c1CCCC2	i	i	i	i	i	i	nt
Cc1ccc(-c2nc(N3CCOCC3)s[n+]2-c2ccccc2)cc1	i	i	i	i	i	i	nt
CN(C)c1nc(-c2ccccc2)[n+](C)s1	i	i	i	i	34	i	22
CCCC(C)n1[nH]c(=O)c2c1NC(=O)CSC2c1ccc(OC)cc1 (stereo unspecified)	i	i	i	i	i	i	nt
CSc1nnc(C2CCNCC2)n1C	i	i	i	i	i	i	nt
CCOC(=O)c1cc(CC)sc1/N=C/c1c(O)[nH]c(=S)[nH]c1=O	i	i	i	i	81	i	i
Cc1cc(N2CCNC[C@@H]2C)ccc1N1CC[C@@H](O)C1	i	i	i	nt	47	nt	i
CN1C(=O)C(=Cc2c(OCc3cnc(Cl)s3)ccc3ccccc23)C(=O)N(C)C1=O	i	i	i	i	43.5	i	i
Cc1cc(/C=C2\C(=O)NC(=O)N(Cc3ccccc3)C2=O)c(C)n1C1CC1	i	i	i	i	i	i	nt
O=C1NCN(c2ccccc2)C12CCN(C(c1ccccc1OC(F)(F)F)c1nnnn1C1CCCC1)CC2 (stereo unspecified)	i	i	i	nt	i	nt	nt
CC1=NCCc2c1[nH]c1cc(O)ccc21	i	i	i	i	119	i	125
O=C1COc2ccc(C(=O)COC(=O)Cc3ccccc3)cc2N1	i	i	i	i	i	i	nt
Nc1cc(Cl)c2nonc2c1[N+](=O)[O-]	i	i	i	i	41	i	i
O=P(NS(=O)(=O)c1ccccc1)(Oc1ccccc1)Oc1ccccc1	i	i	i	i	i	i	nt
COC1C(C)OC(OC2CC(C)(O)Cc3cc4c(c(O)c32)C(=O)c2c(O)cc3c(c2C4=O)OC2OC3(C)C(O)C(N(C)C)C2O)C(OC)C1(C)OC (stereo unspecified)	i	i	i	i	124	i	98
O=C(CN1CC(c2ccccc2)CC1=O)Nc1ccccc1 (stereo unspecified)	i	i	i	i	i	i	nt
Clc1cccc(N2Cc3ccccc3-n3nncc3C2)c1	i	i	i	nt	i	nt	nt
SMILES	mABHD4 FP	rCAG binder	LEDGF integ inh	HTRA1 inhibitor	PRMT1 inh	DAGLB inh	PRMT1 confirm
COc1ccccc1/C=C1\C(=O)NC(=S)N(c2ccccc2)C1=O	i	i	i	i	38.2	i	21.2
Cc1ccc2[nH]c3c(c2c1)CN(C(=O)CN1C[C@H]2C[C@@H](C1)c1cccc(=O)n1C2)CC3	i	i	i	i	49.7	i	i
COc1ccc(/C=C2/C(=O)NC(=O)N(C3CCCCC3)C2=O)cc1CSc1ccccn1	i	i	i	nt	25.9	nt	i
O=C1NC(=S)N(c2ccc(F)cc2)C(=O)/C1=C/c1ccccc1O	i	i	i	i	i	i	nt
COc1ccc(C2=NCC(=S)Nc3ccc(Cl)cc32)cc1OC	i	i	i	i	i	i	nt
Cc1c(C(=O)C(=O)N2CCOCC2)c2ccccc2n1Cc1ccccc1	i	i	i	i	i	i	nt
